Reference: PMC8545458 (Cell reports, 2021)

What was measured:
[1] = system: INS-1 832/13 pTetR TO shWfs1 cells; experiment: Wolfram caspase 3/7 assay; assay type: cell-based, rat; conditions: compounds and doxycycline for 48 h
[2] = system: UPRE-NLuc reporter in SH-SY5Y cells; experiment: UPRE luciferase reporter assay; assay type: cell-based, human; conditions: compound pre-treatment, then 100 nM thapsigargin
[3] = system: BiP, ERdj4, and ASNS mRNA in SH-SY5Y cells; experiment: ER stress response transcriptional analysis; assay type: cell-based, human; conditions: 30 μM compounds 16 h prior to 4 h 100 nM thapsigargin
In short: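 SH-SY5Y cells were plated at 2.5×10^5 cells/500 μl in 24-well plates. Test compound (30 μM) was given 16 h before a 4 h exposure to 100 nM thapsigargin. Total RNA was isolated with on-column DNA digestion, and 0.5 μg was reverse-transcribed with cDNA diluted 1:20. BiP reports the ATF6 arm. Data are 2^-ddCq (n=6) versus thapsigargin only, by one-way ANOVA with Dunnett's test.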

[4] = system: SH-SY5Y-GLuc-SERCaMP cells; experiment: SERCaMP assay, acute treatment paradigm; assay type: cell-based, human; conditions: 30 μM compound; 200 nM thapsigargin; measured 8 h after thapsigargin
[5] = system: primary human skeletal muscle cells; experiment: Human skeletal muscle exodosis assay; assay type: cell-based; conditions: 30-minute pre-treatment; 100 nM thapsigargin, 8 h
In short: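 Primary human myoblasts are grown in DMEM (4.5 g/L glucose) at 37°C and 5.5% CO2. They are plated at 7.3×10^3 cells/well on 3 mg/ml Matrigel-coated 96-well plates. Medium is sampled 4–8 h after thapsigargin. Secreted GLuc-SERCaMP is read as luminescence 8 h after 100 nM thapsigargin, after injecting 8 μM coelenterazine into 5 μl medium. n=11–12 wells per concentration.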

[6] = CD-1 mice; value for 686 in brain
[7] = system: C57Bl/6J male mice on high fat diet; experiment: Metabolic testing in Diet Induced Obese; conditions: DIO mice, 12 mg/kg i.p. daily; for fasting insulin / insulin resistance index (HOMA-IR): vs vehicle
Sprague-Dawley rats = conditions: for Bederson’s neurological score: rat, intracerebroventricular 15 min prior to 60 min MCAo, vs vehicle
SH-SY5Y cells = experiment: Endogenous SERCaMPs; assay type: cell-based, human; conditions: 20 μM
In short: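 SH-SY5Y cells were seeded at 5×10^4 cells/well in 96-well plates and given 16 h hypoxia plus 24 h normoxia with test compound (20 μM). At reperfusion, medium was fully exchanged to phenol red-free, serum-free esterase buffer (NaCl, KCl, MgCl2, CaCl2, glucose, 20 mM HEPES), collected 8 h later, and mixed 1:1 with 100 μM fluorescein […] substrate ([…]). Fluorescence (ex 465/em 528) was read after 1 h. n=24 wells; two-way ANOVA.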

[8] = system: ER calcium store in SH-SY5Y cells; experiment: GCaMPer ER calcium assay; assay type: cell-based, human; conditions: 16 hour pre-treatment; 50 nM thapsigargin, 30 min
[9] = system: BiP/GRP78 protein levels in SH-SY5Y-SERCaMP cells; experiment: BiP immunoblot; assay type: cell-based, human; conditions: 30 μM compounds 16 h prior to 4 h 100 nM thapsigargin
[10] = system: SH-SY5Y cells transfected with GLuc-ERS constructs; experiment: GLuc-ERS; assay type: cell-based, human; conditions: 20 μM
In short: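 SH-SY5Y cells are reverse-transfected with GLuc-ERS reporter constructs: 5 × 10^4 cells are plated onto the transfection complexes in antibiotic-free medium and grown 48 h. OGD is 16 h hypoxia plus 24 h normoxia, with the test compound added at the start of OGD. GLuc is assayed in medium and lysates with coelenterazine. The secretion index is extracellular/intracellular GLuc. n=9–15 wells.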

[11] = system: SH-SY5Y-GLuc-SERCaMP cells; experiment: Oxygen-glucose deprivation; assay type: cell-based, human; conditions: 16 h hypoxia plus 24 h normoxia; for cell attachment and viability after OGD: drugs added at beginning of OGD
[12] = system: SH-SY5Y human neuroblastoma cells stably expressing GLuc-SERCaMP; experiment: GLuc-SERCaMP assay; assay type: cell-based; conditions: 4 h, read-out: EC50, GLuc-SERCaMP secretion in response to thapsigargin
[13] = system: SH-SY5Y cells stably expressing a constitutively secreted GLuc (SH-SY5Y-GLuc); experiment: SH-SY5Y-GLuc counterscreen; assay type: cell-based, human; conditions: 19 h treatment
In short: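 The counterscreen used SH-SY5Y cells expressing untagged, constitutively secreted Gaussia luciferase in 1536-well plates. Cells were exposed to test compound for 19 h, and GLuc was read from the medium. The ER-to-Golgi transport blocker brefeldin A (19 h) was titrated on each of eight plates as a control (n=2 per concentration).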

[14] = 16 h hypoxia plus 24 h normoxia

SMILES | caspase 3/7 activation associated with Wfs1 knockdown [1] | UPRE-NLuc activation [2] | SERCaMP release, compound added 30 min pre- to 2 hours post-thapsigargin [4] | SERCaMP release, compound added 4 hours post-thapsigargin [4] | GLuc-SERCaMP release in primary human skeletal muscle cells [5] | Bederson’s neurological score (Sprague-Dawley rats) | effect on ER calcium (GCaMPer fluorescence) [8] | GLuc-SERCaMP secretion after OGD [11] | cell attachment and viability after OGD [11] | further results
COc1ccc(CCN(C)CCCC(C#N)(c2ccc(OC)c(OC)c2)C(C)C)cc1OC (stereo not drawn) [verapamil] | reduced caspase 3/7 activation | diminished UPRE-NLuc activation | inhibited SERCaMP release | inactive | partially attenuated GLuc-SERCaMP release |  |  |  |  | BiP mRNA levels [3]: reduced expression of BiP
CC(C)C[C@H]1C(=O)N2CCC[C@H]2[C@]2(O)O[C@](NC(=O)[C@@H]3C=C4c5cccc6c5c(c(Br)n6C(=O)NC5CC5)C[C@H]4N(C)C3)(C(C)C)C(=O)N12.Cl [analog 688, (6aR,9R)-5-bromo-N4-cyclopropyl-N9-((2R,5S,10aS,10bS)-10b-hydroxy-5-isobutyl-2-isopropyl-3,6-dioxooctahydro-8H-oxazolo[3,2-a]pyrrolo[2,1-c]pyrazin-2-yl)-7-methyl-6a,7,8,9-tetrahydroindolo[4,3-fg]quinoline-4,9(6H)-dicarboxamide, HCl] |  |  |  |  |  | significant reduction |  |  |  | metabolic conversion to the parent bromocriptine molecule [6]: no detectable conversion; change in body weight following the first week of injections [7]: did not show; cumulative caloric intake and energy expenditure during the three weeks of treatment [7]: did not show; fasting glucose levels at 4 hours [7]: reduced fasting glucose levels; food intake at the end of the second and third week of injections [7]: did not show; fasting insulin [7]: reduced; insulin resistance index (HOMA-IR) [7]: reduced
CC(C)C[C@H]1C(=O)N2CCC[C@H]2[C@]2(O)O[C@](NC(=O)[C@@H]3C=C4c5cccc6c5c(c(Br)n6C(=O)C5CC5)C[C@H]4N(C)C3)(C(C)C)C(=O)N12.Cl [analog 686, (6aR,9R)-5-bromo-4-(cyclopropanecarbonyl)-N-((2R,5S,10aS,10bS)-10b-hydroxy-5-isobutyl-2-isopropyl-3,6-dioxooctahydro-8H-oxazolo[3,2-a]pyrrolo[2,1-c]pyrazin-2-yl)-7-methyl-4,6,6a,7,8,9-hexahydroindolo[4,3-fg]quinoline-9-carboxamide, HCl] |  |  |  |  |  | significant reduction |  |  |  | metabolic conversion to the parent bromocriptine molecule [6]: < 1%; reduction of infarction volume compared with bromocriptine (Sprague-Dawley rats; rat MCAO): more effective than bromocriptine
CC(C)C[C@H]1C(=O)N2CCC[C@H]2[C@]2(O)O[C@](NC(=O)[C@@H]3C=C4c5cccc6[nH]c(Br)c(c56)C[C@H]4N(C)C3)(C(C)C)C(=O)N12 [bromocriptine] | reduced caspase 3/7 activation | diminished UPRE-NLuc activation | inhibited SERCaMP release | inactive | partially attenuated GLuc-SERCaMP release | significant reduction | stabilizing effect on ER calcium | decreased GLuc-SERCaMP secretion | improved cell attachment and viability | thapsigargin-induced secretion of PDI, MANF, and carboxylesterases (SH-SY5Y cells; 0.5 h before or 1 h following 200 nM thapsigargin): reduced thapsigargin-induced secretion of all three proteins; OGD-induced release of carboxylesterases (SH-SY5Y cells; [14]): decreased; change in body weight following the first week of injections [7]: significant decrease in body weight; cumulative caloric intake and energy expenditure during the three weeks of treatment [7]: significantly higher; fasting glucose levels at 4 hours [7]: reduced fasting glucose levels; food intake at the end of the second and third week of injections [7]: elevated; glucose excursion AUC in glucose tolerance tests [7]: reduced the glucose excursion AUC; fasting insulin [7]: reduced; insulin resistance index (HOMA-IR) [7]: reduced; BiP/GRP78 protein levels [9]: reduced thapsigargin-induced accumulation; thapsigargin-induced release of GLuc-ERS reporter proteins ([10]; 30 min pre-treatment, 200nM thapsigargin 8 h): broadly inhibited thapsigargin-induced release of the reporter proteins; OGD-induced release of GLuc-ERS reporter proteins [10, 14]: broadly reduced the OGD-induced release of the reporter proteins; BiP mRNA levels [3]: reduced expression of BiP
O=C1CN(/N=C/c2ccc(-c3ccc([N+](=O)[O-])cc3)o2)C(O)=N1 [dantrolene] |  | inactive | inhibited SERCaMP release | inactive | partially attenuated GLuc-SERCaMP release |  |  | decreased GLuc-SERCaMP secretion | improved cell attachment and viability | 
C/C=C(/C)C(=O)O[C@H]1C(C)=C2[C@H]([C@@H]1OC(=O)CCCCCCC)[C@@](C)(OC(C)=O)C[C@H](OC(=O)CCC)[C@@]1(O)[C@H]2OC(=O)[C@@]1(C)O [Thapsigargin] |  |  |  |  |  |  |  |  |  | EC50 [12]: 112 nM
C[C@@H]1C[C@@H]([C@H](O)CC2CC(=O)NC(=O)C2)C(=O)[C@@H](C)C1 [cycloheximide] |  |  |  |  |  |  |  |  |  | activity in the SH-SY5Y-GLuc counterscreen [13]: inhibitory activity
COc1ccc2c(c1)[C@]13CCCC[C@@H]1[C@H](C2)N(C)CC3 [dextromethorphan] |  | diminished UPRE-NLuc activation | inhibited SERCaMP release | inactive | partially attenuated GLuc-SERCaMP release |  | no effect |  |  | 
COc1ccc([C@@H]2Sc3ccccc3N(CCN(C)C)C(=O)[C@@H]2OC(C)=O)cc1 [diltiazem] | reduced caspase 3/7 activation | inactive | inhibited SERCaMP release | inactive | partially attenuated GLuc-SERCaMP release |  | no effect | decreased GLuc-SERCaMP secretion | improved cell attachment and viability | 
